We go through 29 compounds from ChEMBL document CHEMBL1132490, “Improving the nicotinic pharmacophore with a series of (Isoxazole)methylene-1-azacyclic compounds: synthesis, structure-activity relationship, and molecular modeling” (J Med Chem, 1999).

As a reminder, the IC50 is the concentration needed to halve the response being measured. A higher IC50 goes with a need for much substance.

For assay [1], the target named is Neuronal acetylcholine receptor. The experiment in a line: In vitro displacement of [3H]methylcarbamylcholine from nicotinic acetylcholine receptor in rat brain cortex. It counts as tissue-based. The gist of the method: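 Male Mol:WIST rat cerebral cortex (fresh or frozen), homogenised in 50 mM Tris-HCl pH 7.4 with 120 mM NaCl, 5 mM KCl, 2 mM CaCl2, 1 mM MgCl2, spun 40000g 10 min; pellet resuspended. Incubated with [3H]MCC (2 nM final) and test salt, 60 min at 0 °C; GF/B filtration (0.5% PEI), scintillation counting. IC50 by nonlinear regression.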
In general terms: Loss of bound radioactivity is the signal in a displacement assay; it reports binding, not function.

The target of assay [2] is Muscarinic acetylcholine receptor. The experiment in a line: In vitro displacement of [3H]oxotremorine-M from muscarinic acetylcholine receptor in rat brain cortex. It counts as tissue-based.

In the case of `Cc1cc(/C=C2/CCN(C)C2)on1`, the results for the half-inhibitory concentration (IC50) in assay [1] and in assay [2] were 783 nM and 4420 nM, respectively. For `Cc1cc(/C=C2/CN3CCCC2C3)on1` (configuration not stated), the values for the IC50 in assay [1] and in assay [2] were 53 nM and 1570 nM, respectively. The corresponding values for `Cc1cc(/C=C2\CCN(C)C2)on1` are over 1000 nM and 15700 nM.

Take `Cc1cc(/C=C2\CCCNC2)on1`: the 50% inhibitory concentration (IC50) in assay [1] is over 1000 nM; in assay [2], 6950 nM. The corresponding values for `COCc1cc(/C=C2/CN3CCC2CC3)on1` are over 1000 nM and 4000 nM. The corresponding values for `Cc1cc(/C=C2\CCCN(C)C2)on1` are over 1000 nM and 9540 nM. As for `CC(C)c1cc(/C=C2/CN3CCC2CC3)on1`, the 50% inhibitory concentration (IC50) in assay [1] is over 1000 nM; in assay [2], 2280 nM. As for `CCc1cc(/C=C2\CN3CCC2CC3)on1`, the results for the IC50 in assay [1] and in assay [2] were 100 nM and 566 nM, respectively. Turning to `Cc1cnoc1/C=C1\CN2CCC1C2` (configuration not stated), the values for the half-maximal inhibitory concentration (IC50) in assay [1] and in assay [2] were 0.32 nM and 19 nM, respectively. For `CC(C)c1cc(/C=C2\CN3CCC2CC3)on1`, the figures for the concentration for half-maximal inhibition (IC50) in assay [1] and in assay [2] were 107 nM and 911 nM, respectively. The corresponding values for `C/C(=C1/CN2CCC1CC2)c1cc(C)no1` are 715 nM and 2263 nM. The corresponding values for `Cc1cc(/C=C2/CCCNC2)on1` are 87 nM and 7220 nM.

For the compound `Cc1cc(/C=C2/CCNC2)on1`, the results for the half-maximal inhibitory concentration (IC50) in assay [1] and in assay [2] were over 1000 nM and 3290 nM, respectively. The corresponding values for `Cc1cc(/C=C2/CN3CCC2C3)on1` (configuration not stated) are 23 nM and 1020 nM. Take `Cc1cc(/C=C2\CN3CCC2C3)on1` (configuration not stated): the results for the IC50 in assay [1] and in assay [2] were 29 nM and 276 nM, respectively. The corresponding values for `Cc1cc(/C=C2/CN3CCC2CC3)on1` are 504 nM and 1810 nM. The corresponding values for `CCCc1cc(/C=C2/CN3CCC2CC3)on1` are over 1000 nM and 1930 nM. As for `COCc1cc(/C=C2\CN3CCC2CC3)on1`, the IC50 in assay [1] was found to be 218 nM; in assay [2], 1470 nM. On to `C(=C1/CN2CCC1CC2)/c1ccno1`, for which the figures for the half-maximal inhibitory concentration (IC50) in assay [1] and in assay [2] were 1.65 nM and 312 nM, respectively. The corresponding values for `Cc1cnoc1/C=C1\CN2CCC1CC2` are 3.2 nM and 418 nM. With `Cc1cc(/C(F)=C2\CN3CCC2CC3)on1`, the IC50 in assay [1] was determined as 255 nM; in assay [2], 1450 nM.

As to `CCc1cc(/C=C2/CN3CCC2CC3)on1`, the IC50 in assay [1] is over 1000 nM; in assay [2] it was 867 nM. As to `Cc1noc(/C=C2/CN3CCC2CC3)c1C`, the IC50 is over 1000 nM in assay [1] and 373 nM in assay [2]. The corresponding values for `Cc1cc(C=C2CNC2)on1` are over 1000 nM and 19300 nM. For `Cc1cc(/C=C2/CCCN(C)C2)on1`, the IC50 is over 1000 nM in assay [1] and 5760 nM in assay [2]. The corresponding values for `CCCc1cc(/C=C2\CN3CCC2CC3)on1` are 167 nM and 852 nM. The corresponding values for `Cc1cc(/C=C2\CN3CCC2CC3)on1` are 3.9 nM and 658 nM. Regarding `Cc1cc(/C=C2\CN3CCCC2C3)on1` (configuration not stated), the IC50 in assay [1] was found to be 130 nM; in assay [2], 898 nM. On to `Clc1ccc(C2CC3CCC2N3)cn1` (racemic) [EPIBATIDINE], for which the half-inhibitory concentration (IC50) in assay [2] was over 1 nM.
